Activity calls are given as the source filed them. The rule behind the calls is not given here.
Key:
[1] = target: T1, Retinoic acid receptor RXR-alpha (Homo sapiens) (UniProt P19793); assay: Antagonist activity at recombinant RXRalpha LBD expressed in HEK293T cells co-expressing GAL4 DBD assessed as inhibition of 9cRA-induced transactivation at 20 uM by luciferase reporter gene assay; assay type: functional, cell-based; conditions: HEK-293T
T1 sequence (whole entry): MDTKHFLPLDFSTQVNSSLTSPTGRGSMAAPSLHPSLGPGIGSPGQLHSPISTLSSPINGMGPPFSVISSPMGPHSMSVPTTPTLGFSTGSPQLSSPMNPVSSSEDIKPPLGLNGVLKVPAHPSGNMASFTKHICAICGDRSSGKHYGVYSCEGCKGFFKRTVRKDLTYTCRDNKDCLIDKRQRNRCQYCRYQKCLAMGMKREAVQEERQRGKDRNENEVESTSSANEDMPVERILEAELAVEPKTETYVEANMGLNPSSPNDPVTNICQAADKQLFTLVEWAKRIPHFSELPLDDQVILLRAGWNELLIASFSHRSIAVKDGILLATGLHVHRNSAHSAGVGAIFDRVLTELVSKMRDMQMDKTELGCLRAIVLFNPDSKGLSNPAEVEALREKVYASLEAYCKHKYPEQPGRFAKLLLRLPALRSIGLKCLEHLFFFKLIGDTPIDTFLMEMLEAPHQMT
How it was run: (§1)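 One-hybrid assay in HEK293T cells cotransfected with a Gal4 DBD–NR-LBD fusion (RXRα, LXRα, GR, PR, PPARδ or PPARγ) plus UAS-TK-Luc reporter. Compound was 20 μM, given alone or with agonist: 9cRA 0.1 μM (RXRα), TO901317 0.5 μM (LXRα), dexamethasone 50 nM (GR), progesterone 100 nM (PR), GW1516 10 μM (PPARδ), rosiglitazone 10 μM (PPARγ). Luciferase read-out; three independent experiments.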

[2] = target: T2, Peroxisome proliferator-activated receptor gamma (Homo sapiens) (UniProt P37231); assay: Agonist activity at recombinant PPARgamma LBD expressed in HEK293T cells co-expressing GAL4 DBD at 20 uM by transactivation assay; assay type: functional, cell-based; conditions: HEK-293T; how it was run: as §1
T2 sequence (whole entry): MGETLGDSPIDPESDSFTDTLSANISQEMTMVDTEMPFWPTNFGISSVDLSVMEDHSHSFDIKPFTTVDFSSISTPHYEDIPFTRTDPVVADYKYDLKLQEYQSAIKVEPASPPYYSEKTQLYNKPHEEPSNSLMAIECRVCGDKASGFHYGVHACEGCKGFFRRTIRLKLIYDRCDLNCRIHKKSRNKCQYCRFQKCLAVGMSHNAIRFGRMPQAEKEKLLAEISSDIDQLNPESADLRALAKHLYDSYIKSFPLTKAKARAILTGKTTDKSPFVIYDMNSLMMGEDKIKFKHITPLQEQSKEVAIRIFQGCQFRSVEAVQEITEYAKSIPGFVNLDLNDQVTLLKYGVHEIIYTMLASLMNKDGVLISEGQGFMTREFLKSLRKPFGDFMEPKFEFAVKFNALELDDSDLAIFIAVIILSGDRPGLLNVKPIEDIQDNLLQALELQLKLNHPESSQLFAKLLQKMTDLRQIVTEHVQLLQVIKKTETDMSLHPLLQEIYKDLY

[3] = target: T1, Retinoic acid receptor RXR-alpha (Homo sapiens); assay: Agonist activity at recombinant RXRalphaLBD expressed in HEK293T cells co-expressing GAL4 DBD at 20 uM by transactivation assay; assay type: functional, cell-based; conditions: HEK-293T; how it was run: as §1
[4] = Binding affinity to FXRalphaLBD assessed as increase in thermal stability
How it was run: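 DSC with 2 mg/mL FXRαLBD in 20 mM Tris-HCl, 50 mM NaCl, pH 8.0, with DMSO or compound at a compound:protein ratio of 5:1, against the dialysis buffer as reference. Scan was 10–110 °C at 90 °C/h, giving Tm.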

[5] = system: Mus musculus; assay: Reduction of serum triglyceride level in cholesterol-fed C57BL/6 mouse at 100 mg/kg, po after 10 days; assay type: functional; parameters: scale not given: the % may be the effect or the level left
How it was run: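 Male C57BL/6 mice, 8–12 weeks old, were randomized into five groups of nine. Control mice had ground chow; the other groups had chow with 2% cholesterol. Compound (50 or 100 mg/kg) or reference (100 mg/kg) was suspended in 0.5% CMC-Na and given by oral gavage; control and vehicle mice got 0.5% CMC-Na. Serum and hepatic triglyceride and total cholesterol were measured.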

[6] = target: T3, Bile acid receptor (Homo sapiens) (UniProt Q96RI1); assay: Antagonist activity at human FXR in human HepG2 cells assessed as inhibition of CDCA induced BSEP gene expression at 5 to 40 uM after 24 hrs by RT-PCR analysis; assay type: functional, cell-based
T3 sequence (whole entry): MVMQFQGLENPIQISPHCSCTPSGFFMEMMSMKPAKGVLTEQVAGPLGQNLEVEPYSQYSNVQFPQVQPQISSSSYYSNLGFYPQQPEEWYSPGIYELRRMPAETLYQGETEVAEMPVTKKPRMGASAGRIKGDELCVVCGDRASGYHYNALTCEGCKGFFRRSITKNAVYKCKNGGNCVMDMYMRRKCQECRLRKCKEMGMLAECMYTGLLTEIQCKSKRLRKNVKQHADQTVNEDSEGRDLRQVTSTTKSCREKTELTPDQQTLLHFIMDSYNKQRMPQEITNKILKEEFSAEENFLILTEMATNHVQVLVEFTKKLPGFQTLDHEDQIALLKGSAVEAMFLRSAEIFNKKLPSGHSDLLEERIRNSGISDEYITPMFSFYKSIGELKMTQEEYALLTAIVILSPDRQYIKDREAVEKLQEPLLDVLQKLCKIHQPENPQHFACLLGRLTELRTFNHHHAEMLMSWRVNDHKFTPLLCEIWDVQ
How it was run: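 HepG2 cells in 6-well plates were treated with varied concentrations of compound, with or without 100 μM CDCA, for 24 h. Total RNA was taken with TRIzol and cDNA made by reverse transcription. Cyp7A1, SHP, BSEP and SREBP1c mRNA were measured by quantitative RT-PCR and normalized to β-actin. Three independent experiments.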

[7] = target: T4, Peroxisome proliferator-activated receptor delta (Homo sapiens) (UniProt Q03181); assay: Antagonist activity at recombinant PPARdelta LBD expressed in HEK293T cells co-expressing GAL4 DBD assessed as inhibition of GW1516-induced transactivation at 20 uM by luciferase reporter gene assay; assay type: functional, cell-based; conditions: HEK-293T; how it was run: as §1
T4 sequence (whole entry): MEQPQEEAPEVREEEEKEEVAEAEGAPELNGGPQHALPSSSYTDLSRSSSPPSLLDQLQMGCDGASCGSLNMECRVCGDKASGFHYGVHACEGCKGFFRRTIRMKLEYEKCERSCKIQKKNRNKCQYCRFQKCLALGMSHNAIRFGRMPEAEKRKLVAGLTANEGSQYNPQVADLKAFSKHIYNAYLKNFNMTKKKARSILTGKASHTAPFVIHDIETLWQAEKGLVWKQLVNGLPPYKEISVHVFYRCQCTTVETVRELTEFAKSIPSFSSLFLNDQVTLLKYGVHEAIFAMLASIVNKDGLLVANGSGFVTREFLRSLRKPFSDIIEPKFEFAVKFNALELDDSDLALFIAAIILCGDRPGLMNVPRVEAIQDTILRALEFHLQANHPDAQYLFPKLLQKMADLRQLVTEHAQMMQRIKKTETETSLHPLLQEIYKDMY

inhibition [1]: inactive
Activity [2]: < 15.2%
Activity [3]: inactive
Tm [4]: 58.7 °C
inhibition [7]: inactive
Compound: COc1cc(/C=C2\C(=O)N(c3cccc([N+](=O)[O-])c3)N=C2c2ccccc2)ccc1O
Activity [5]: 60.3%
inhibition [6]: Active

From ChEMBL document CHEMBL2169822, “Discovery and optimization of 1,3,4-trisubstituted-pyrazolone derivatives as novel, potent, and nonsteroidal farnesoid X receptor (FXR) selective antagonists” (J Med Chem, 2012)
